Laboratory results from ChEMBL document CHEMBL1649075, “Synthesis and biological evaluation of (6- and 7-phenyl) coumarin derivatives as selective nonsteroidal inhibitors of 17β-hydroxysteroid dehydrogenase type 1” (J Med Chem, 2011).
The source made the active and inactive calls. No cut-off for these calls is given here.

Columns and labels:
17β-HSD1 (Homo sapiens) [1] = assay: Displacement of [3H]estrone human recombinant 17beta-HSD1 expressed in Escherichia coli BL21 (DE3)-RIL at 6 uM by scintillation counting in presence of NADPH
17β-HSD1 (Homo sapiens) [2] = assay: Displacement of [3H]estrone human recombinant 17beta-HSD1 expressed in Escherichia coli BL21 (DE3)-RIL at 0.6 uM by scintillation counting in presence of NADPH
17β-HSD2 (Homo sapiens) [3] = assay: Displacement of [3H]estradiol human recombinant 17beta-HSD2 expressed in Escherichia coli BL21 (DE3)-RIL at 6 uM by scintillation counting in presence of NAD+
17β-HSD2 (Homo sapiens) [4] = assay: Displacement of [3H]estradiol human recombinant 17beta-HSD2 expressed in Escherichia coli BL21 (DE3)-RIL at 60 uM by scintillation counting in presence of NAD+
[5] = molecular target: T1, Estrogen receptor (Homo sapiens) (UniProt P03372); assay: Displacement of [3H]estradiol from human recombinant ERalpha after 16 hrs by liquid scintillation counting relative to estradiol
T1 sequence (whole entry): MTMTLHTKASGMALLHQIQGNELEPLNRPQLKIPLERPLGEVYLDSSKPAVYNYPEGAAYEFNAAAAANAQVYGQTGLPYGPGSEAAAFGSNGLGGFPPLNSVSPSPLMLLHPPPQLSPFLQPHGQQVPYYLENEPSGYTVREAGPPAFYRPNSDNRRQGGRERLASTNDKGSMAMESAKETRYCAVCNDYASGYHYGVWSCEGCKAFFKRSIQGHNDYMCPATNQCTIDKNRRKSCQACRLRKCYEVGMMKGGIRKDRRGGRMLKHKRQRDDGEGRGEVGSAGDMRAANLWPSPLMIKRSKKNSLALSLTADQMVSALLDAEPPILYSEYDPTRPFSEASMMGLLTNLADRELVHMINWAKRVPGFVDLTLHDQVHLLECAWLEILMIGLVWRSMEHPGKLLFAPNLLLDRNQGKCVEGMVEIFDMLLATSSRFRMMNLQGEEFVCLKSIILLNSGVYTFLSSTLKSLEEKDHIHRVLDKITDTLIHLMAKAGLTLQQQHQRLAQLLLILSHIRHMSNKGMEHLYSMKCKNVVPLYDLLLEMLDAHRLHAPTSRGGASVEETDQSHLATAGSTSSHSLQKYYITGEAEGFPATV
Outline: (§1)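 Recombinant human ERα or ERβ (0.9 nM) was incubated with 9 nM [2,4,6,7-³H]-E2 and test compound (10^-9 to 10^-5 M) at 4 °C, for 18 h per methods (16 h per table footnote). Nonspecific binding was set with 6 μM E2. Complexes were bound to hydroxyapatite in Tris pH 7.5, washed four times, and counted by liquid scintillation. Runs were in triplicate. RBA = IC50(E2)/IC50(compound) × 100.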

[6] = molecular target: Estrogen receptor beta (Homo sapiens) (UniProt Q92731); assay: Displacement of [3H]estradiol from human recombinant ERbeta after 16 hrs by liquid scintillation counting relative to estradiol
Outline: as §1

17β-HSD2 (Homo sapiens) [7] = assay: Displacement of [3H]estradiol human recombinant 17beta-HSD2 expressed in Escherichia coli BL21 (DE3)-RIL at 0.6 uM by scintillation counting in presence of NAD+

Chain of Estrogen receptor beta (Homo sapiens) (Q92731 whole entry): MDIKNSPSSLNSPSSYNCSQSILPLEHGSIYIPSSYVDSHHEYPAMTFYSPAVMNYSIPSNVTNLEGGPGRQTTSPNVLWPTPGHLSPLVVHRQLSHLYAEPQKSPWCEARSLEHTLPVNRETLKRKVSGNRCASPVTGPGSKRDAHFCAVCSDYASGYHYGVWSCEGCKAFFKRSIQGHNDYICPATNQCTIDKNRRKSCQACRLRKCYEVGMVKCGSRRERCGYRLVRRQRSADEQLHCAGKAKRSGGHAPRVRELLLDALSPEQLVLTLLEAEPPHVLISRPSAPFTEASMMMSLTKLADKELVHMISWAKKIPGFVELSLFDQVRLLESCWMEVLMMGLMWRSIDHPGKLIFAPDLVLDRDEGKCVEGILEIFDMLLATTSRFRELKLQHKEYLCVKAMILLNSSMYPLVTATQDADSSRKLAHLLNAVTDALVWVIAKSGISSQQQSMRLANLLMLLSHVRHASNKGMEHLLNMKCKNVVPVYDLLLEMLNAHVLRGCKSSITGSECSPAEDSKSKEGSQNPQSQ

`CCOC(=O)c1cc2cc(-c3ccc(C)cc3)ccc2oc1=O` showed an inhibition (17β-HSD1 (Homo sapiens) [1]) of 16% and an inhibition (17β-HSD1 (Homo sapiens) [2]) of 6%.
`CC(=O)c1cc2ccc(-c3ccc(C)cc3)cc2oc1=O` was tested, and the inhibition (17β-HSD1 (Homo sapiens) [1]) was 72%, the inhibition (17β-HSD2 (Homo sapiens) [3]) was “inactive” and the inhibition (17β-HSD1 (Homo sapiens) [2]) was 40%. The inhibition (17β-HSD2 (Homo sapiens) [4]) was “inactive”.
With `COc1ccc(-c2ccc3ccc(=O)oc3c2)cc1` the inhibition (17β-HSD1 (Homo sapiens) [1]) was 10% and the inhibition (17β-HSD1 (Homo sapiens) [2]) was “inactive”.
For `CCOC(=O)c1cc2cc(-c3ccc(F)cc3)ccc2oc1=O`, the inhibition (17β-HSD1 (Homo sapiens) [1]) was 21% and the inhibition (17β-HSD1 (Homo sapiens) [2]) was 21%.
In the case of `CCOC(=O)c1cc2ccc(OS(=O)(=O)C(F)(F)F)cc2oc1=O`, the inhibition (17β-HSD1 (Homo sapiens) [1]) is reported as “inactive” and the inhibition (17β-HSD1 (Homo sapiens) [2]) is reported as “inactive”.
`CC(=O)c1cc2ccc(OS(=O)(=O)C(F)(F)F)cc2oc1=O` was tested, and the Activity [5] was “inactive”, the Activity [6] was “inactive” and the inhibition (17β-HSD1 (Homo sapiens) [1]) was 100%. The inhibition (17β-HSD2 (Homo sapiens) [3]) was “inactive”, the inhibition (17β-HSD1 (Homo sapiens) [2]) was 60% and the inhibition (17β-HSD2 (Homo sapiens) [7]) was “inactive”.
`CCOC(=O)c1cc2cc(-c3ccccc3)ccc2oc1=O` was tested, and the inhibition (17β-HSD1 (Homo sapiens) [1]) was 21% and the inhibition (17β-HSD1 (Homo sapiens) [2]) was “inactive”.
With `C[C@]12CC[C@H]3C(=CCc4cc(O)ccc43)[C@@H]1CCC2=O` the RBA [5] was 0.15% and the RBA [6] was 1.4%.
In the case of `CC(=O)c1cc2cc(-c3ccc(F)cc3)ccc2oc1=O`, the inhibition (17β-HSD1 (Homo sapiens) [1]) is reported as 59% and the inhibition (17β-HSD1 (Homo sapiens) [2]) is reported as 15%.
For `CCOC(=O)c1cc2ccc(-c3ccccc3)cc2oc1=O`, the inhibition (17β-HSD1 (Homo sapiens) [1]) was 7% and the inhibition (17β-HSD1 (Homo sapiens) [2]) was “inactive”.
With `CC(=O)c1cc2cc(-c3ccc(Cl)cc3)ccc2oc1=O` the inhibition (17β-HSD1 (Homo sapiens) [1]) was “inactive” and the inhibition (17β-HSD1 (Homo sapiens) [2]) was “inactive”.
`CCOC(=O)c1cc2ccc(-c3ccc(C)cc3)cc2oc1=O` gave an inhibition (17β-HSD1 (Homo sapiens) [1]) of 9% and an inhibition (17β-HSD1 (Homo sapiens) [2]) of 11%.
With `Cc1ccc(-c2ccc3oc(=O)ccc3c2)cc1` the inhibition (17β-HSD1 (Homo sapiens) [1]) was “inactive” and the inhibition (17β-HSD1 (Homo sapiens) [2]) was “inactive”.
`O=c1ccc2cc(-c3ccc(O)cc3)ccc2o1` showed an inhibition (17β-HSD1 (Homo sapiens) [1]) of 30% and an inhibition (17β-HSD1 (Homo sapiens) [2]) of 4%.
`CC(=O)c1cc2cc(-c3ccccc3)ccc2oc1=O` was tested, and the inhibition (17β-HSD1 (Homo sapiens) [1]) was “inactive” and the inhibition (17β-HSD1 (Homo sapiens) [2]) was “inactive”.
With `CCOC(=O)c1cc2ccc(-c3ccc(OC)cc3)cc2oc1=O` the inhibition (17β-HSD1 (Homo sapiens) [1]) was 1% and the inhibition (17β-HSD1 (Homo sapiens) [2]) was “inactive”.
`COc1ccc(-c2ccc3oc(=O)ccc3c2)cc1` was tested, and the inhibition (17β-HSD1 (Homo sapiens) [1]) was 26% and the inhibition (17β-HSD1 (Homo sapiens) [2]) was 7%.
Work on `Cc1ccc(-c2ccc3ccc(=O)oc3c2)cc1` yielded an inhibition (17β-HSD1 (Homo sapiens) [1]) of 29% and an inhibition (17β-HSD1 (Homo sapiens) [2]) of 10%.
Molecule `CCOC(=O)c1cc2cc(-c3ccc(Cl)cc3)ccc2oc1=O` has an inhibition (17β-HSD1 (Homo sapiens) [1]) of 14% and an inhibition (17β-HSD1 (Homo sapiens) [2]) of 10%.
With `O=c1ccc2ccc(OS(=O)(=O)C(F)(F)F)cc2o1` the inhibition (17β-HSD1 (Homo sapiens) [1]) was 9% and the inhibition (17β-HSD1 (Homo sapiens) [2]) was “inactive”.
`CCOC(=O)c1cc2cc(Br)ccc2oc1=O` was tested, and the inhibition (17β-HSD1 (Homo sapiens) [1]) was “inactive” and the inhibition (17β-HSD1 (Homo sapiens) [2]) was “inactive”.
With `O=c1ccc2ccc(-c3ccc(O)cc3)cc2o1` the inhibition (17β-HSD1 (Homo sapiens) [1]) was 43% and the inhibition (17β-HSD1 (Homo sapiens) [2]) was “inactive”.
With `CC(=O)c1cc2ccc(-c3ccc(O)cc3)cc2oc1=O` the Activity [5] was “inactive”, the Activity [6] was “inactive” and the inhibition (17β-HSD1 (Homo sapiens) [1]) was 100%. For the same molecule, the inhibition (17β-HSD2 (Homo sapiens) [3]) was “inactive”, the inhibition (17β-HSD1 (Homo sapiens) [2]) was 76% and the inhibition (17β-HSD2 (Homo sapiens) [4]) was “inactive”. For the same molecule, the inhibition (17β-HSD2 (Homo sapiens) [7]) was “inactive”.
In the case of `CC(=O)c1cc2cc(-c3ccc(C)cc3)ccc2oc1=O`, the inhibition (17β-HSD1 (Homo sapiens) [1]) is reported as “inactive” and the inhibition (17β-HSD1 (Homo sapiens) [2]) is reported as “inactive”.
For `O=c1ccc2ccc(-c3ccccc3)cc2o1`, the inhibition (17β-HSD1 (Homo sapiens) [1]) was 10% and the inhibition (17β-HSD1 (Homo sapiens) [2]) was “inactive”.
For `COc1ccc2cc(C(C)=O)c(=O)oc2c1`, the inhibition (17β-HSD1 (Homo sapiens) [1]) was 25%, the inhibition (17β-HSD2 (Homo sapiens) [3]) was “inactive” and the inhibition (17β-HSD1 (Homo sapiens) [2]) was 23%. The inhibition (17β-HSD2 (Homo sapiens) [7]) was “inactive”.
With `O=c1ccc2cc(-c3ccc(Cl)cc3)ccc2o1` the inhibition (17β-HSD1 (Homo sapiens) [1]) was 10% and the inhibition (17β-HSD1 (Homo sapiens) [2]) was “inactive”.
`COc1ccc(-c2ccc3oc(=O)c(C(C)=O)cc3c2)cc1` was tested, and the inhibition (17β-HSD1 (Homo sapiens) [1]) was “inactive” and the inhibition (17β-HSD1 (Homo sapiens) [2]) was “inactive”.
For `CCOC(=O)c1cc2ccc(-c3ccc(Cl)cc3)cc2oc1=O`, the inhibition (17β-HSD1 (Homo sapiens) [1]) was “inactive” and the inhibition (17β-HSD1 (Homo sapiens) [2]) was “inactive”.
`O=c1ccc2cc(Br)ccc2o1` was tested, and the inhibition (17β-HSD1 (Homo sapiens) [1]) was “inactive” and the inhibition (17β-HSD1 (Homo sapiens) [2]) was “inactive”.
`O=c1ccc2cc(-c3ccccc3)ccc2o1` was tested, and the inhibition (17β-HSD1 (Homo sapiens) [1]) was 18% and the inhibition (17β-HSD1 (Homo sapiens) [2]) was “inactive”.
For `COc1ccc(-c2ccc3cc(C(C)=O)c(=O)oc3c2)cc1`, the Activity [5] was “inactive”, the Activity [6] was “inactive” and the inhibition (17β-HSD1 (Homo sapiens) [1]) was 86%. The inhibition (17β-HSD2 (Homo sapiens) [3]) was “inactive”, the inhibition (17β-HSD1 (Homo sapiens) [2]) was 48% and the inhibition (17β-HSD2 (Homo sapiens) [4]) was “inactive”. The inhibition (17β-HSD2 (Homo sapiens) [7]) was “inactive”.
In the case of `O=c1ccc2ccc(-c3ccc(Cl)cc3)cc2o1`, the inhibition (17β-HSD1 (Homo sapiens) [1]) is reported as 9% and the inhibition (17β-HSD1 (Homo sapiens) [2]) is reported as “inactive”.
With `CCOC(=O)c1cc2cc(-c3ccc(OC)cc3)ccc2oc1=O` the inhibition (17β-HSD1 (Homo sapiens) [1]) was 7% and the inhibition (17β-HSD1 (Homo sapiens) [2]) was “inactive”.
In the case of `CC(=O)c1cc2ccc(-c3ccc(Cl)cc3)cc2oc1=O`, the inhibition (17β-HSD1 (Homo sapiens) [1]) is reported as 17% and the inhibition (17β-HSD1 (Homo sapiens) [2]) is reported as 12%.
In the case of `CC(=O)c1cc2ccc(-c3ccc(F)cc3)cc2oc1=O`, the inhibition (17β-HSD1 (Homo sapiens) [1]) is reported as 13% and the inhibition (17β-HSD1 (Homo sapiens) [2]) is reported as 6%.
